Laboratory results reported in the RNAGym collection of RNA variant scans (doi:10.1126/science.aae0568).
Variants at the floor of the assay were thinned out.

B1: tRNA (parent)
chain: GUUCCGUUGGCGUAAUGGUAACGCGUCUCCCUCCUAAGGAGAAGACUGCGGGUUCGAGUCCCGUACGGAACG

Variants of: B1
Assay: yeast fitness relative to wild type (ratio to wild type); higher = fitter; tRNA-Arg(CCU), competitive growth, 37 C, YPD
Method in brief: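 Gene amplicons from the start population and from each of six end populations were read by 100-nucleotide paired-end sequencing. Those end populations came from pooled Saccharomyces cerevisiae strains carrying tRNA-Arg(CCU) gene variants at the native locus, competed in YPD at 37°C for 24 hours. Fitness relative to wild type was worked out from changes in genotype frequencies. Genotypes needed ≥ 100 starting reads, and estimates < 0.5 were set to 0.5.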

| Variant | yeast fitness |
| --- | --- |
| A36G A45U C49U | 0.882 |
| A36G A65G A70G | 0.639 |
| A36G A65U | 0.991 |
| A36G C46G | 1.08 |
| A36G C49G A70G | 0.53 |
| A36G C49U | 1.02 |
| A36G C49U C61A | ≤ 0.5 |
| A36G C55G | 0.623 |
| A36G C66G | 0.689 |
| A36G G38C U59A | ≤ 0.5 |
| A36G G48A | 0.991 |
| A36G G50A | 0.898 |
| A36G G51A | 0.744 |
| A36G G56A A69U | 0.718 |
| A36G G56A G58C | 0.694 |
| A36G G68C A70G | ≤ 0.5 |
| A36G U47A | 0.789 |
| A36G U53C | 0.724 |
| A36G U54C C61U C66U | ≤ 0.5 |
| A36G U64G C66A | ≤ 0.5 |
| A36U A37G G50C | ≤ 0.5 |
| A36U A40G | 0.549 |
| A36U A40U A57U G63A | ≤ 0.5 |
| A36U A42C A43G U64C A70C | 0.559 |

| Variant | yeast fitness |
| --- | --- |
| A36U A42U | 0.71 |
| A36U A43C C49A C55G | ≤ 0.5 |
| A36U A45C G63C | 0.614 |
| A36U A45G G67A | ≤ 0.5 |
| A36U A45U C46A G68A | ≤ 0.5 |
| A36U A45U U53A | 0.554 |
| A36U A65C | 0.596 |
| A36U A65U | 0.597 |
| A36U C46G C62A | ≤ 0.5 |
| A36U C49U C62G | ≤ 0.5 |
| A36U C55G U64G | ≤ 0.5 |
| A36U C55U | 0.658 |
| A36U C55U G56A | 0.864 |
| A36U C60U | 0.566 |
| A36U C66U | 0.686 |
| A36U G38A A65C | 0.518 |
| A36U G38C A43G G68C | ≤ 0.5 |
| A36U G44C | 0.629 |
| A36U G44C A45U C62U G68A | 0.789 |
| A36U G48A G50U A57U | ≤ 0.5 |
| A36U G48C | 0.648 |
| A36U G48C C66U | ≤ 0.5 |
| A36U G48U C66A | ≤ 0.5 |
| A36U G58A | 0.624 |

| Variant | yeast fitness |
| --- | --- |
| A36U U54A U64C A69U | ≤ 0.5 |
| A37C A40C G41C | 0.579 |
| A37C A40G U47C | ≤ 0.5 |
| A37C A40U G51A | 0.538 |
| A37C A42C C55U | 0.597 |
| A37C A42C C66U | 0.712 |
| A37C A42U | 0.809 |
| A37C A42U C49A | ≤ 0.5 |
| A37C A43C A45C | ≤ 0.5 |
| A37C A43C C62U | 0.882 |
| A37C A45C | 0.758 |
| A37C A65U | 0.866 |
| A37C A70G | 0.769 |
| A37C C46G A70C | 0.632 |
| A37C C46U A69U | 0.7 |
| A37C C46U U59A | ≤ 0.5 |
| A37C C49U | 0.848 |
| A37C C55G G63A | ≤ 0.5 |
| A37C C60G | 0.562 |
| A37C C60G C62G | ≤ 0.5 |
| A37C C60G G67A | ≤ 0.5 |
| A37C G38C | 0.502 |
| A37C G52C C66G | ≤ 0.5 |
| A37C G56C | 0.6 |

| Variant | yeast fitness |
| --- | --- |
| A37C G63C C66U | ≤ 0.5 |
| A37C U47A | 0.674 |
| A37C U47G U53A | 0.535 |
| A37C U53C U64A | 0.679 |
| A37G A40C A43C G67U | ≤ 0.5 |
| A37G A42C A70C | 0.729 |
| A37G A42U | 0.787 |
| A37G A42U A65C A69C | ≤ 0.5 |
| A37G A45G | 0.707 |
| A37G A70C | 0.76 |
| A37G C46A | 0.774 |
| A37G C46U U59G | 0.508 |
| A37G C62U | 0.864 |
| A37G C66U A69U | 0.674 |
| A37G G38C G52A C61U | 0.653 |
| A37G G44A A70C | 0.859 |
| A37G G44C A45C G50A C55G C66A | ≤ 0.5 |
| A37G G44C A57U G68C | 0.512 |
| A37G G51C | 0.601 |
| A37G G52A C55G | 0.516 |
| A37G G58A | 0.976 |
| A37G G58C | 0.719 |
| A37G G58C A69C | 0.623 |
| A37G G63C A65U | ≤ 0.5 |

| Variant | yeast fitness |
| --- | --- |
| A37G G67A | 0.819 |
| A37G U47A C55A G58C | ≤ 0.5 |
| A37G U53C A57C | ≤ 0.5 |
| A37G U53C G67A | ≤ 0.5 |
| A37G U59A | 0.663 |
| A37U A40C G51A | 0.687 |
| A37U A42G A45U G67C | ≤ 0.5 |
| A37U A45U C62G | ≤ 0.5 |
| A37U A45U U47C C62G | ≤ 0.5 |
| A37U A57C U64G | ≤ 0.5 |
| A37U A65C | 0.739 |
| A37U A65C C66G | ≤ 0.5 |
| A37U A70U | 0.655 |
| A37U C49A A65U | ≤ 0.5 |
| A37U C49U C61G | ≤ 0.5 |
| A37U C49U G58A | 0.57 |
| A37U C55G G68C | ≤ 0.5 |
| A37U C55U C61G A65U | ≤ 0.5 |
| A37U C61G | 0.529 |
| A37U C66A | 0.528 |
| A37U G38A | 0.631 |
| A37U G44A A65U | ≤ 0.5 |
| A37U G58A | 0.767 |
| A37U G63A | 0.642 |

| Variant | yeast fitness |
| --- | --- |
| A37U G63C A69C | ≤ 0.5 |
| A37U G67A | 0.724 |
| A37U U53G G56A A70C | ≤ 0.5 |
| A37U U54A | ≤ 0.5 |
| A37U U59C | 0.721 |
| A37U U64A | 0.642 |
| G38A | 1.02 |
| G38A A40G C49U C66A | ≤ 0.5 |
| G38A A40U G50C C60G A70G | 0.526 |
| G38A A42C U54C A69C | ≤ 0.5 |
| G38A A42C U54C C62G A65C C66A | ≤ 0.5 |
| G38A A43C A65C | ≤ 0.5 |
| G38A A43U G56A | 0.596 |
| G38A A57U | 0.772 |
| G38A A69C | 0.847 |
| G38A C62U A70U | 0.577 |
| G38A G56A | 1.02 |
| G38A G58A | 1.06 |
| G38A G58C A70U | 0.748 |
| G38A G58C C66U | 0.588 |
| G38A U47C | 0.837 |
| G38A U54A | 0.628 |
| G38A U54C A65U | 0.581 |
| G38C | 0.806 |

| Variant | yeast fitness |
| --- | --- |
| G38C A40C G51C C62U A69U | ≤ 0.5 |
| G38C A40U U54C | ≤ 0.5 |
| G38C A43G C60U C62U A70C | ≤ 0.5 |
| G38C A43G C62G | ≤ 0.5 |
| G38C A43U A45G | ≤ 0.5 |
| G38C A45G | 0.641 |
| G38C A57G | 0.617 |
| G38C A69U A70U | ≤ 0.5 |
| G38C A70C | 0.738 |
| G38C C46A C62G C66U | ≤ 0.5 |
| G38C C60U C66G | ≤ 0.5 |
| G38C C60U G63C A65G | ≤ 0.5 |
| G38C C61G C66U A69U | ≤ 0.5 |
| G38C C62U A65G | 0.502 |
| G38C G39C C46U A69U | ≤ 0.5 |
| G38C G41C A42G A65G | 0.503 |
| G38C G48C | 0.722 |
| G38C G48C G63C | 0.574 |
| G38C G50A G52A C55U | ≤ 0.5 |
| G38C G50C | 0.562 |
| G38C G56U | 0.633 |
| G38C U54C | 0.82 |
| G38C U59C | 0.711 |
